Calls of active or inactive are those of the source. The calls are words filed in the database; no cut-off is given here.
Assays:
[1] = target: T1, Patatin-like phospholipase domain-containing protein 2 (Mus musculus, UniProt Q8BJ56); assay: Inhibition of mouse recombinant ATGL expressed in African green monkey COS7 cells assessed as reduction in triglyceride hydrolase activity using radio-labelled triolein substrate incubated for 1 hr by liquid scintillation counting; format: cell-based, COS-7
T1 sequence (Q8BJ56 whole entry): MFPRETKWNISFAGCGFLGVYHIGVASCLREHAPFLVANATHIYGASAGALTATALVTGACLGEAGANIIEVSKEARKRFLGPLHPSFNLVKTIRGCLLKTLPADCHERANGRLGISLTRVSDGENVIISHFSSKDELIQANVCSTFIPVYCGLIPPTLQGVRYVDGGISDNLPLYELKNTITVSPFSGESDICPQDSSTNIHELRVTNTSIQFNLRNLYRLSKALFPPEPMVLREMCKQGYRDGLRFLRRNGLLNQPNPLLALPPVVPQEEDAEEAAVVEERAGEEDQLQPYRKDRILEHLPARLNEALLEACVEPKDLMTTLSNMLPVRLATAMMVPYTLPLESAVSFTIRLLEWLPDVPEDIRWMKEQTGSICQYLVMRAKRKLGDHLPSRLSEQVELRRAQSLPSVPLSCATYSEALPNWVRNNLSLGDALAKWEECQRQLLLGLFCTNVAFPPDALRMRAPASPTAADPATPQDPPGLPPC

[2] = target: T2, Patatin-like phospholipase domain-containing protein 2 (Mus musculus) (UniProt Q8BJ56); assay: Inhibition of mouse recombinant ATGL expressed in African green monkey COS7 cells assessed as reduction in triglyceride hydrolase activity at 200 uM using radio-labelled triolein substrate incubated for 1 hr by liquid scintillation counting; format: cell-based; conditions: COS-7
T2 sequence (whole entry): T1 sequence (Q8BJ56 whole entry)
How it was run: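 Lysate (20 μg protein) of COS-7 cells transfected with murine ATGL DNA, sonicated in pH 7.0 sucrose/EDTA/DTT/protease-inhibitor buffer and cleared at 1000×g. Mixed 1:1 with radiolabelled triolein emulsion (prepared at 330 μM, 40,000 cpm/nmol, PC/PI, 100 mM potassium phosphate pH 7.0, 5% FA-free BSA) ± 200 μM inhibitor for 1 h at 37 °C. Released FA counted by scintillation after methanol/chloroform/heptane extraction at pH 10.5.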

Adipose tissue [3] = assay: Inhibition of lipolysis in adipose triglyceride lipase knock out mouse white adipose tissue fat pads assessed as reduction in fatty acids release at 10 to 200 uM; format: functional, tissue-based
[4] = Toxicity in mouse AML-12 cells at 1 to 200 uM by Tox4 test; format: cell-based; conditions: aml-12, 200 µM
[5] = target: T3, Monoglyceride lipase (Homo sapiens) (UniProt Q99685); assay: Inhibition of monoglyceride lipase (unknown origin) at 100 uM incubated for 1 hr
T3 sequence (whole entry): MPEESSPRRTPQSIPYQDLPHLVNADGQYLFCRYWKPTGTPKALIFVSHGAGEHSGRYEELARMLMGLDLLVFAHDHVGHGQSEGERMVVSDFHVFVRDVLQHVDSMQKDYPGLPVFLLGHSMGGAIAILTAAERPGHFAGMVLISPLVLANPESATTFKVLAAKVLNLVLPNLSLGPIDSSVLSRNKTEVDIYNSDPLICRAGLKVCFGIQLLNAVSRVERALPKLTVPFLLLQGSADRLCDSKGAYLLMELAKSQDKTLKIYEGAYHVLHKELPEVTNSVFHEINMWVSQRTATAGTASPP

[6] = target: T4, Lipoprotein lipase (Homo sapiens) (UniProt P06858); assay: Inhibition of lipoprotein lipase (unknown origin) at 100 uM incubated for 1 hr
T4 sequence (whole entry): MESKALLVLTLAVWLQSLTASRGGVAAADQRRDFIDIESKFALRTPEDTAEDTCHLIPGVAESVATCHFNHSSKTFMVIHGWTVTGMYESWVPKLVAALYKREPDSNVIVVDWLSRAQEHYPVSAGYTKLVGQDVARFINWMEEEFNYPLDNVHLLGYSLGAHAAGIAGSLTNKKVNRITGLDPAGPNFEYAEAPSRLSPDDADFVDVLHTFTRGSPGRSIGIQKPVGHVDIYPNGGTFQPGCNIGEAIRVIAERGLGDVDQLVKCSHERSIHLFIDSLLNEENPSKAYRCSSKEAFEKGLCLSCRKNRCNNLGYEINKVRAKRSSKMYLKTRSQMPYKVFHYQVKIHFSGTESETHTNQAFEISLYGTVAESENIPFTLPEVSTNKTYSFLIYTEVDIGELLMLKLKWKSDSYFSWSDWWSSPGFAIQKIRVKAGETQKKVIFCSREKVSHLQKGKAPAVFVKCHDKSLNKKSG
How it was run: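 Purified recombinant LPL (2 μl) was incubated with radiolabelled triolein emulsion, with or without inhibitor, for 1 h at 37 °C. The emulsion was prepared at 330 μM triolein with PC/PI in pH 7.0 phosphate and 5% BSA. Liberated fatty acids were extracted into the alkaline upper phase and quantified by liquid scintillation counting.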

Adipose tissue [7] = assay: Inhibition of lipolysis in hormone-sensitive lipase knock out mouse white adipose tissue fat pads assessed as reduction in fatty acids release at 10 to 200 uM; format: functional, tissue-based
Adipose tissue [8] = assay: Inhibition of lipolysis in wild type mouse white adipose tissue fat pads assessed as reduction in fatty acids release at 10 to 200 uM; format: functional, tissue-based

SMILES | IC50 [1] [µM] | also measured
Oc1ccccc1/C=N/N1CCN(c2ccccc2)CC1 | 75 | –
Clc1ccc(/C=N/N2CCN(c3ccccc3)CC2)cc1Cl | > 200 | –
C(=N\N1CCN(c2ccccc2)CC1)/c1ccc2ccccc2c1 | > 200 | –
O=c1[nH]c2ccc(/C=N/N3CCN(c4ccccc4)CC3)cc2[nH]1 | > 200 | –
Cc1ccc(/C=N/N2CCN(c3ccccc3)CC2)cc1 | > 200 | –
COc1ccc(NC(=O)N2CCN(c3ccccc3)CC2)cc1OC | > 200 | –
C(=N\N1CCN(c2ccccc2)CC1)/c1cccc(Oc2ccccc2)c1 | > 200 | Efficacy [2]: 24%
Oc1ccc(/C=N/N2CCN(c3ccncc3)CC2)c(O)c1 | > 200 | –
COc1cc(/C=N/N2CCN(c3ccccc3)CC2)ccc1O | 60 | –
C(=N\N1CCN(c2ccccc2)CC1)/c1ccc2c(c1)OCO2 | > 200 | –
COc1cc(/C=N/N2CCN(c3ccccc3)CC2)cc(OC)c1OC | > 200 | –
C(=N\N1CCN(c2ccccc2)CC1)/c1ccccn1 | > 200 | –
Oc1ccc(/C=N/N2CCCN(c3ccccc3)CC2)c(O)c1 | > 200 | –
C(=N\N1CCN(c2ccccc2)CC1)/c1ccncc1 | 140 | –
Oc1ccc(/C=N/N2CCN(C3CCCC3)CC2)c(O)c1 | > 200 | –
Oc1ccc(/C=N/N2CCC(Cc3ccccc3)CC2)c(O)c1 | > 200 | –
Brc1ccccc1/C=N/N1CCN(c2ccccc2)CC1 | > 150 | –
Oc1ccc(/C=N/N2CCN(CCc3ccccc3)CC2)c(O)c1 | > 200 | –
C(=N\N1CCN(c2ccccc2)CC1)/c1ccc2ccccc2n1 | > 200 | –
Oc1ccc(/C=N/N2CCN(c3ccccc3)CC2)cc1 | 50 | –
Oc1ccc(/C=N/N2CCN(c3ccccc3)CC2)c(O)c1 | – | inhibition (Adipose tissue [3]): Active; Activity [4]: Toxic; inhibition [5]: inactive; inhibition [6]: inactive; inhibition (Adipose tissue [7]): Active; inhibition (Adipose tissue [8]): Active
CCOC(=O)c1nn(-c2ccc(N(C)C)cc2)cc1O | 120 | –
Cc1cccc(N2CCN(/N=C/c3ccc(O)cc3O)CC2)c1 | > 200 | –

SMILES | IC50 [1] [µM] | also measured
Oc1cccc(/C=N/N2CCN(c3ccccc3)CC2)c1 | 70 | –
C(=N\N1CCN(c2ccccc2)CC1)/c1cccnc1 | > 200 | –
C(=N\N1CCN(c2ccccc2)CC1)/c1cccc2ccccc12 | 200 | –
C1=C(/C=N/N2CCN(c3ccccc3)CC2)CCCC1 | 130 | –
CCCC/C=N/N1CCN(c2ccccc2)CC1 | > 200 | –
Oc1ccc(/C=N/N2CCN(C3CCCCC3)CC2)c(O)c1 | > 200 | –
C(=N\N1CCN(c2ccccc2)CC1)/c1ccc2c(c1)OCCO2 | > 200 | –
CC(=O)Nc1ccc(/C=N/N2CCN(c3ccccc3)CC2)cc1 | > 200 | –
Oc1ccc(/C=N/N2CCN(c3ccccc3)CC2)cc1O | – | inhibition (Adipose tissue [3]): Active; inhibition (Adipose tissue [7]): Active; inhibition (Adipose tissue [8]): Active
Oc1ccc(CN2CCN(c3ccccc3)CC2)cc1O | > 200 | –
Clc1ccc(/C=N/N2CCN(c3ccccc3)CC2)c(Cl)c1 | > 200 | –
COc1ccc(/C=N/N2CCN(c3ccccc3)CC2)cc1OC | 100 | –
CN(C)c1ccc(/C=N/N2CCN(c3ccccc3)CC2)cc1 | > 200 | –
C(=N\N1CCN(c2ccccc2)CC1)/C1CCCCC1 | 200 | –
CCC/C=C/C=N/N1CCN(c2ccccc2)CC1 | > 200 | –
COc1ccc(C(=O)NN2CCN(c3ccccc3)CC2)cc1OC | > 200 | –
O=[N+]([O-])c1ccccc1/C=N/N1CCN(c2ccccc2)CC1 | 180 | –
COc1cc(OC)c(OC)cc1/C=N/N1CCN(c2ccccc2)CC1 | > 200 | –
N#Cc1ccccc1/C=N/N1CCN(c2ccccc2)CC1 | 120 | Efficacy [2]: 60%
Oc1ccc(/C=N/N2CCN(Cc3ccccc3)CC2)c(O)c1 | > 200 | –
CN(CCO)c1ccc(/C=N/N2CCN(c3ccccc3)CC2)cc1 | > 200 | –
COc1ccc(/C=N/N2CCN(c3ccccc3)CC2)cc1O | 80 | –
CCCOc1cccc(/C=N/N2CCN(c3ccccc3)CC2)c1 | > 200 | Efficacy [2]: 14%

Source: ChEMBL document CHEMBL3425459, “Structure-activity studies in the development of a hydrazone based inhibitor of adipose-triglyceride lipase (ATGL)” (Bioorg Med Chem, 2015)
